Legend:
[1] = tested on: PC-3; experiment: Cytotoxicity against human PC3 cells after 72 hrs by MTT assay; assay type: functional, cell-based; conditions: PC-3, 72 h
Summary of the method: (§1)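 Cells seeded at 3.5 × 10⁴ cells/mL and pre-incubated 24 h at 37 °C, 5% CO₂; compounds diluted in DMSO and added for a further 72 h, with DMSO (final 0.5%) as control. Surviving cells measured by MTT, OD read at 492/620 nm; IC50 as mean of triplicate experiments.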

[2] = tested on: SK-OV-3; experiment: Cytotoxicity against human SKOV3 cells after 72 hrs by MTT assay; assay type: functional, cell-based; conditions: SK-OV-3, 72 h; summary of the method: as §1
[3] = tested on: HepG2; experiment: Cytotoxicity against human HepG2 after 72 hrs by MTT assay; assay type: functional, cell-based; conditions: HepG2, 72 h; summary of the method: as §1
[4] = Cytotoxicity against human U87MG cells after 72 hrs by MTT assay; assay type: functional, cell-based, U-87MG ATCC; conditions: U-87 MG; summary of the method: as §1
[5] = tested on: HCT-116; experiment: Cytotoxicity against human HCT116 cells after 72 hrs by MTT assay; assay type: functional, cell-based; conditions: HCT-116, 72 h; summary of the method: as §1
[6] = tested on: CCRF S-180; experiment: Antitumor activity against mouse S180 cells xenografted in ICR mouse assessed as tumor growth suppression at 30 mg/kg, ip qd for 7 days measured on day 8 relative to control; assay type: functional; conditions: route intraperitoneal
Summary of the method: (§2)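 S-180 sarcoma cells implanted in ICR mice (2.5 × 10⁶ or 3 × 10⁶ cells/animal, depending on batch); ten animals per group, allocated by body weight. Dosed intraperitoneally once daily for seven consecutive days in 0.9% physiological saline; saline-only model group and amonafide 30 mg/kg positive control. Body weights recorded every two days; tumours excised and weighed 24 h after last injection; suppression relative to control group.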

[7] = Cytotoxicity against human L02 cells after 72 hrs by MTT assay; assay type: cell-based; conditions: L02, 72 h; summary of the method: as §1
[8] = tested on: CCRF S-180; experiment: Antitumor activity against mouse S180 cells xenografted in ip dosed ICR mouse assessed as tumor growth suppression administered qd for 7 days measured on day 8; assay type: functional, organism-based; summary of the method: as §2
[9] = tested on: CCRF S-180; experiment: Antitumor activity against mouse S180 cells xenografted in ICR mouse assessed as tumor growth suppression at 60 mg/kg, ip qd for 7 days measured on day 8 relative to control; assay type: functional; conditions: route intraperitoneal; summary of the method: as §2
[10] = tested on: CCRF S-180; experiment: Antitumor activity against mouse S180 cells xenografted in ICR mouse assessed as tumor growth suppression at 45 mg/kg, ip qd for 7 days measured on day 8 relative to control; assay type: functional; conditions: route intraperitoneal; summary of the method: as §2
[11] = Cytotoxicity against human HK2 cells after 72 hrs by MTT assay; assay type: cell-based; conditions: HK-2, 72 h; summary of the method: as §1
[12] = tested on: Mus musculus; experiment: Toxicity in mouse S180 cells xenografted ICR mouse assessed as mortality at 15 to 30 mg/kg, ip qd for 7 days; assay type: organism-based, CCRF S-180; set-up: dose 15-30 mg/kg, route intraperitoneal; conditions: in vivo, 168 h
Summary of the method: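 S-180 sarcoma cells implanted into ICR mice (3 × 10⁶ cells/animal for this batch), ten animals per group allocated by weight. Drug dissolved in 0.9% saline (stock 0.75–3 mg/mL) and given intraperitoneally once daily for seven consecutive days at 7.5, 15 or 30 mg/kg; saline-only model group. Body weight recorded every two days; tumors excised and weighed 24 h after last injection.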

[13] = tested on: CCRF S-180; experiment: Antitumor activity against mouse S180 cells xenografted in ICR mouse assessed as tumor growth suppression at 7.5 mg/kg, ip qd for 7 days measured on day 8; assay type: functional; conditions: route intraperitoneal; summary of the method: as §2

CCCCn1nnc2cc3c4c(cccc4c21)C(=O)N(CCCN(C)C)C3=O
IC50 [1]: 15.5 µM
IC50 [2]: 8.93 µM
IC50 [3]: 5.77 µM
IC50 [4]: 6.32 µM
IC50 [5]: 6.34 µM

CN(C)CCCN1C(=O)c2cccc3c2c(cc2nnn(CCN(C)C)c23)C1=O
IC50 [1]: 3.28 µM
IC50 [2]: 0.64 µM
IC50 [3]: 0.78 µM
IC50 [4]: 0.37 µM
IC50 [5]: 0.39 µM

Cn1nnc2cc3c4c(cccc4c21)C(=O)N(CC[N+](C)(C)[O-])C3=O
IC50 [1]: > 10 µM
Activity [6]: 4.83%
IC50 [2]: > 10 µM
IC50 [7]: 142 µM
Activity [8]: Dose-dependent effect
IC50 [3]: > 10 µM
IC50 [4]: > 10 µM
Activity [9]: 62.74%
Activity [10]: 46.18%
IC50 [11]: 108 µM
IC50 [5]: > 10 µM

CN(C)CCN1C(=O)c2cccc3cc(N)cc(c23)C1=O [AMONAFIDE]
IC50 [1]: 8.05 µM
IC50 [2]: 8.83 µM
IC50 [3]: 1.41 µM
IC50 [4]: 2.8 µM
IC50 [5]: 4.55 µM

CN(C)CCN1C(=O)c2cccc3cc(Nc4ccc([N+](=O)[O-])cc4)cc(c23)C1=O
IC50 [1]: 0.41 µM
IC50 [2]: 1.32 µM
IC50 [3]: 0.41 µM
IC50 [4]: 0.62 µM
IC50 [5]: 0.62 µM

COc1ccc(Nc2cc3c4c(cccc4c2)C(=O)N(CCN(C)C)C3=O)cc1
IC50 [1]: 1.62 µM
IC50 [2]: 2.34 µM
IC50 [3]: 0.9 µM
IC50 [4]: 2.52 µM
IC50 [5]: 1.24 µM

CCCCn1nnc2cc3c4c(cccc4c21)C(=O)N(CCN(C)C)C3=O
IC50 [1]: 4.77 µM
IC50 [2]: 2.55 µM
IC50 [3]: 1.01 µM
IC50 [4]: 1.46 µM
IC50 [5]: 1.82 µM

CN(C)CCN1C(=O)c2cccc3c2c(cc2nnn(C)c23)C1=O
IC50 [1]: 1.58 µM
IC50 [2]: 1.17 µM
IC50 [7]: 1.77 µM
Activity [12]: Toxic
IC50 [3]: 0.68 µM
IC50 [4]: 0.45 µM
Activity [13]: 26.25%
IC50 [11]: 0.99 µM
IC50 [5]: 0.65 µM

CN(C)CCN1C(=O)c2cccc3c2c(cc2nnn(CCO)c23)C1=O
IC50 [1]: 4.29 µM
IC50 [2]: 2.53 µM
IC50 [3]: 1.07 µM
IC50 [4]: 1.22 µM
IC50 [5]: 1.42 µM

CN(C)CCCn1nnc2cc3c4c(cccc4c21)C(=O)N(CCN(C)C)C3=O
IC50 [1]: 0.71 µM
IC50 [2]: 0.4 µM
IC50 [3]: 0.18 µM
IC50 [4]: 0.14 µM
IC50 [5]: 0.15 µM

CN(C)CCN1C(=O)c2cccc3c2c(cc2nnn(CCN(C)C)c23)C1=O
IC50 [1]: 0.73 µM
IC50 [2]: 0.35 µM
IC50 [3]: 0.17 µM
IC50 [4]: 0.13 µM
IC50 [5]: 0.19 µM

CN(C)CCCN1C(=O)c2cccc3c2c(cc2nnn(CCO)c23)C1=O
IC50 [1]: 25 µM
IC50 [2]: 9.64 µM
IC50 [3]: 5.21 µM
IC50 [4]: 4.31 µM
IC50 [5]: 7.73 µM

CN(C)CCCN1C(=O)c2cccc3c2c(cc2nnn(CCCN(C)C)c23)C1=O
IC50 [1]: 1.2 µM
IC50 [2]: 0.46 µM
IC50 [3]: 0.29 µM
IC50 [4]: 0.3 µM
IC50 [5]: 0.35 µM

CN(C)CCCN1C(=O)c2cccc3c2c(cc2nnn(C)c23)C1=O
IC50 [1]: 3.21 µM
IC50 [2]: 2 µM
IC50 [3]: 0.97 µM
IC50 [4]: 1.14 µM
IC50 [5]: 1.35 µM
